pIC50: −log10 of the molar value. Each block holds one molecule with its values, some of them ahead of it.
Experiments:
[1] = molecular target: Tyrosine-protein kinase BTK (Homo sapiens, UniProt Q06187); experiment: Inhibition of human recombinant BTK incubated for 5 mins by HTRF kinase assay
[2] = Clearance in Sprague-Dawley rat at 2.5 mg/kg, iv by LC-MS/MS method; assay type: ADME, organism-based; conditions: in vivo
Method in brief: (§1)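 Male SD rats, 3 per route (180-240 g), dosed 2.5 mg/kg iv or 10 mg/kg po at 5 mL/kg. Blood was sampled from 2 min to 24 h, centrifuged at 4000 rpm for 5 min at 4 °C and protein-precipitated. Plasma was quantified by LC/MS/MS in SRM mode with an internal standard. PK parameters came from noncompartmental analysis.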

[3] = Cmax in Sprague-Dawley rat at 2.5 mg/kg, iv by LC-MS/MS method; assay type: ADME, organism-based; set-up: dose 2.5 mg/kg, route intravenous; conditions: in vivo; method in brief: as §1
[4] = Clearance in Sprague-Dawley rat at 10 mg/kg, po by LC-MS/MS method; assay type: ADME, organism-based; conditions: in vivo; method in brief: as §1
[5] = Tmax in Sprague-Dawley rat at 2.5 mg/kg, iv by LC-MS/MS method; assay type: ADME, organism-based; conditions: in vivo; method in brief: as §1
[6] = molecular target: Vascular endothelial growth factor receptor 2 (Homo sapiens, UniProt P35968); experiment: Inhibition of KDR (unknown origin) using poly (Glu-Tyr, 4:1) substrate incubated for 60 mins by ELISA method
Sequence of Vascular endothelial growth factor receptor 2 (P35968 whole entry): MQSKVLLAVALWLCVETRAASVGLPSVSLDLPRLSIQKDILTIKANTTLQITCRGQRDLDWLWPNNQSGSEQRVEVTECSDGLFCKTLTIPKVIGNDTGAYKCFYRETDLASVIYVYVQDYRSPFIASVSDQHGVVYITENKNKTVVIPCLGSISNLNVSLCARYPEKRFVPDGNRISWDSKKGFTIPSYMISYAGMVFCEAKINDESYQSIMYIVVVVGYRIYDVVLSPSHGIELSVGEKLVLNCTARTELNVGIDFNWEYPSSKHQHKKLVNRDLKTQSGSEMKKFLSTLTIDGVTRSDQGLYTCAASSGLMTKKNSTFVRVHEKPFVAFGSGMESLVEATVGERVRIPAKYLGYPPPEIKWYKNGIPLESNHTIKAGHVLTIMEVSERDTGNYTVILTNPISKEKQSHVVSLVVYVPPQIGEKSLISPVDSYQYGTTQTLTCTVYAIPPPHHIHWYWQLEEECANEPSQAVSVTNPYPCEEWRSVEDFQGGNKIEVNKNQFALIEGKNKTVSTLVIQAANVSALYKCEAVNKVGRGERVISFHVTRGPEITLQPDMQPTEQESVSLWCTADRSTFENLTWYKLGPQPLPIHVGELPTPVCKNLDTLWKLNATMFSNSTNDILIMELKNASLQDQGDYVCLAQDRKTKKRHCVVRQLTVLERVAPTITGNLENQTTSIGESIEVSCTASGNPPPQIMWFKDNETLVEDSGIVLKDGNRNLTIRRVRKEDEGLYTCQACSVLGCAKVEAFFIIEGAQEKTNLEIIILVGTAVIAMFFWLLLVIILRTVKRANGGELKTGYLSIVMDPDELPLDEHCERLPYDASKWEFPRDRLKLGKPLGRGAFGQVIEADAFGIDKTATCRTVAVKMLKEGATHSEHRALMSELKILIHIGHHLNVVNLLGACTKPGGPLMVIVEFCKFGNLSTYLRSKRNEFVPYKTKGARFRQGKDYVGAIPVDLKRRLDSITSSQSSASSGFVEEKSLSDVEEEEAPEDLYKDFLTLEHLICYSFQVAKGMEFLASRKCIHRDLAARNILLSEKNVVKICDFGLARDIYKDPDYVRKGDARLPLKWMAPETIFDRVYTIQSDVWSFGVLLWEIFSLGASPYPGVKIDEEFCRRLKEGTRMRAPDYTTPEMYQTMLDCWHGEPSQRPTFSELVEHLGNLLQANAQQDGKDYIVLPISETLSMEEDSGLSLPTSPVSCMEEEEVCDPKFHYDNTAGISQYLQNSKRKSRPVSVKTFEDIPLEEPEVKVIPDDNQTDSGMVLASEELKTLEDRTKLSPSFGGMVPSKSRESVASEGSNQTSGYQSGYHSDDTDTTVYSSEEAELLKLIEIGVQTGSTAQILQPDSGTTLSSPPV
Method in brief: (§2)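 ELISA on wells precoated overnight at 37 °C with 0.2 mg/mL poly(Glu-Tyr, 4:1). Kinase and 0.01 mmol/L ATP in reaction medium, plus inhibitor at various concentrations in 1% DMSO, were reacted for 60 min at 37 °C. Anti-phosphotyrosine antibody and HRP anti-mouse IgG followed, with TMB read-out stopped by 2 M H2SO4 and OD at 450 nm. IC50 came from regression of concentration/inhibition data.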

[7] = Tmax in Sprague-Dawley rat at 10 mg/kg, po by LC-MS/MS method; assay type: ADME, organism-based; conditions: in vivo; method in brief: as §1
[8] = Half life in Sprague-Dawley rat at 2.5 mg/kg, iv by LC-MS/MS method; assay type: ADME, organism-based; conditions: in vivo; method in brief: as §1
[9] = Oral bioavailability in Sprague-Dawley rat at 10 mg/kg by LC-MS/MS method; assay type: ADME, organism-based; conditions: in vivo; method in brief: as §1
[10] = Cmax in Sprague-Dawley rat at 10 mg/kg, po by LC-MS/MS method; assay type: ADME, organism-based; set-up: dose 10 mg/kg, route oral; conditions: in vivo; method in brief: as §1
[11] = molecular target: Hepatocyte growth factor receptor (Homo sapiens, UniProt P08581); experiment: Inhibition of c-MET (unknown origin) using poly (Glu-Tyr, 4:1) substrate incubated for 60 mins by ELISA method; method in brief: as §2
Sequence of Hepatocyte growth factor receptor (P08581 whole entry): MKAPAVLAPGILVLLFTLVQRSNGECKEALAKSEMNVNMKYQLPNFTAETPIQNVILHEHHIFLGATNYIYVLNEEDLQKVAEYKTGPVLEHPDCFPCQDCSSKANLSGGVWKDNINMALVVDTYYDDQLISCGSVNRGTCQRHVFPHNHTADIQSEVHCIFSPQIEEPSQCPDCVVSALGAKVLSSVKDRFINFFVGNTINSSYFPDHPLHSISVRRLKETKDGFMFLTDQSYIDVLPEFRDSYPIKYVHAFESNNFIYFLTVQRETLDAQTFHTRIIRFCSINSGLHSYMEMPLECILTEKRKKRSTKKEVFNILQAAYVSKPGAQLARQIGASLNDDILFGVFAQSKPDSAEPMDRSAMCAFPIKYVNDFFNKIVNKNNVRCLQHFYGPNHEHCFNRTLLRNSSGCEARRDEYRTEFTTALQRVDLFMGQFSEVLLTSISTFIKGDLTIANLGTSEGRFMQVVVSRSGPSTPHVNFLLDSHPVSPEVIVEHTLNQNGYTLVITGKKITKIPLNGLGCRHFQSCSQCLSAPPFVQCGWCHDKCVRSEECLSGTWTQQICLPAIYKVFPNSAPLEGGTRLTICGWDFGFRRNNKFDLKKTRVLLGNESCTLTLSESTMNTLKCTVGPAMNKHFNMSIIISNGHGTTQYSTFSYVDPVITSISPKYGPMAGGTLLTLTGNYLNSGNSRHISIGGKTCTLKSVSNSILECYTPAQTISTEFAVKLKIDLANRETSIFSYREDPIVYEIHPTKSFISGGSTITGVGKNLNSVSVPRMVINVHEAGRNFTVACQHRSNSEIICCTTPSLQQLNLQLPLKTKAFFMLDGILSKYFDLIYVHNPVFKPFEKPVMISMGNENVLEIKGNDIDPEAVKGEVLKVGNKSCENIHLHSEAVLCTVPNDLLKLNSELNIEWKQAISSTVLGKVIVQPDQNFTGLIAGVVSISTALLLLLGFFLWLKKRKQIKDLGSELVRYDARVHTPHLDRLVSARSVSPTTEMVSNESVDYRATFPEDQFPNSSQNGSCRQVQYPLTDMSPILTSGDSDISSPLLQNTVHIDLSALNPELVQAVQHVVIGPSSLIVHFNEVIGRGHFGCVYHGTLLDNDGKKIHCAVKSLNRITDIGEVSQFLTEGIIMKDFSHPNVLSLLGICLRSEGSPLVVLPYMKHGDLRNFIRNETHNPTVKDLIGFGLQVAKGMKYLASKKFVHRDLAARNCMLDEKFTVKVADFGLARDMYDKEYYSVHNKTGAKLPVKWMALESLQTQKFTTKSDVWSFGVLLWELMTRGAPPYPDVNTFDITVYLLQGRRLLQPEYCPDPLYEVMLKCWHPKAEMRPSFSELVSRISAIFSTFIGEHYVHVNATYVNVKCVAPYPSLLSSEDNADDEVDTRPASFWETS

[12] = Mean residence time in Sprague-Dawley rat at 10 mg/kg, po by LC-MS/MS method; assay type: ADME, organism-based; conditions: in vivo; method in brief: as §1
[13] = molecular target: T1, Tyrosine-protein kinase JAK3 (Homo sapiens, UniProt P52333); experiment: Inhibition of JAK3 (unknown origin) using poly (Glu-Tyr, 4:1) substrate incubated for 60 mins by ELISA method; method in brief: as §2
T1 sequence (P52333 whole entry): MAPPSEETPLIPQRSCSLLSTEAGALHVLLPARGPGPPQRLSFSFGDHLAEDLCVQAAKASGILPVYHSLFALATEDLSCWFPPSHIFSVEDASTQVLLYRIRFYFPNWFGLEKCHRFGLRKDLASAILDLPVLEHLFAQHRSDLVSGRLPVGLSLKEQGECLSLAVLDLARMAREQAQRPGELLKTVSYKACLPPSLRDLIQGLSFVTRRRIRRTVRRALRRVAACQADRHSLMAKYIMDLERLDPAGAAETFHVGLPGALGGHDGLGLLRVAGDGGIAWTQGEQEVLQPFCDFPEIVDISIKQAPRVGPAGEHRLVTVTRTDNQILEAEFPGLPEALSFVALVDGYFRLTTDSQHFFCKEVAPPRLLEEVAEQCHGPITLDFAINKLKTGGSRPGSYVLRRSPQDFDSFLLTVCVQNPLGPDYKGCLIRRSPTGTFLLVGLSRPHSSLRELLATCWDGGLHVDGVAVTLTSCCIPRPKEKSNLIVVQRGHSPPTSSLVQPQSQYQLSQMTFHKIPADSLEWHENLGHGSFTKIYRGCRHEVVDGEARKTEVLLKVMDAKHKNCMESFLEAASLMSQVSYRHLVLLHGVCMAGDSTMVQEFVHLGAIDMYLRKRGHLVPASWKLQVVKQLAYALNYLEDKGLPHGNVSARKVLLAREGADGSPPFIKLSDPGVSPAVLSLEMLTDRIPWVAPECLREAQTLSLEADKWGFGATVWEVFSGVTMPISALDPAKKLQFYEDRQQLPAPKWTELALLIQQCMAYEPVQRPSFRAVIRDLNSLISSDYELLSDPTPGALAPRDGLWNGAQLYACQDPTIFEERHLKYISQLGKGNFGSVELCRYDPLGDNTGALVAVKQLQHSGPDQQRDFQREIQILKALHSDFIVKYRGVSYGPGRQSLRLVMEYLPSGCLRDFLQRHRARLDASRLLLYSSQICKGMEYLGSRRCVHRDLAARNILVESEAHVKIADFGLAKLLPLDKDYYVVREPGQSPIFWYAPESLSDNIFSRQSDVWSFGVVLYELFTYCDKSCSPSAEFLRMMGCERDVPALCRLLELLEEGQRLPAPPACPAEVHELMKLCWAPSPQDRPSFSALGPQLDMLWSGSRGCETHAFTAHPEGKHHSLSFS

[14] = Half life in Sprague-Dawley rat at 10 mg/kg, po by LC-MS/MS method; assay type: ADME, organism-based; conditions: in vivo; method in brief: as §1
[15] = AUC (0 to t) in Sprague-Dawley rat at 10 mg/kg, po by LC-MS/MS method; assay type: ADME, organism-based; conditions: in vivo; method in brief: as §1
[16] = Apparent volume of distribution in Sprague-Dawley rat at 2.5 mg/kg, iv by LC-MS/MS method; assay type: ADME, organism-based; conditions: in vivo, read-out: Vz; method in brief: as §1
[17] = AUC (0 to t) in Sprague-Dawley rat at 2.5 mg/kg, iv by LC-MS/MS method; assay type: ADME, organism-based; conditions: in vivo; method in brief: as §1
[18] = molecular target: Tyrosine-protein kinase JAK2 (Homo sapiens, UniProt O60674); experiment: Inhibition of JAK2 (unknown origin) using poly (Glu-Tyr, 4:1) substrate incubated for 60 mins by ELISA method; method in brief: as §2
Sequence of Tyrosine-protein kinase JAK2 (O60674 whole entry): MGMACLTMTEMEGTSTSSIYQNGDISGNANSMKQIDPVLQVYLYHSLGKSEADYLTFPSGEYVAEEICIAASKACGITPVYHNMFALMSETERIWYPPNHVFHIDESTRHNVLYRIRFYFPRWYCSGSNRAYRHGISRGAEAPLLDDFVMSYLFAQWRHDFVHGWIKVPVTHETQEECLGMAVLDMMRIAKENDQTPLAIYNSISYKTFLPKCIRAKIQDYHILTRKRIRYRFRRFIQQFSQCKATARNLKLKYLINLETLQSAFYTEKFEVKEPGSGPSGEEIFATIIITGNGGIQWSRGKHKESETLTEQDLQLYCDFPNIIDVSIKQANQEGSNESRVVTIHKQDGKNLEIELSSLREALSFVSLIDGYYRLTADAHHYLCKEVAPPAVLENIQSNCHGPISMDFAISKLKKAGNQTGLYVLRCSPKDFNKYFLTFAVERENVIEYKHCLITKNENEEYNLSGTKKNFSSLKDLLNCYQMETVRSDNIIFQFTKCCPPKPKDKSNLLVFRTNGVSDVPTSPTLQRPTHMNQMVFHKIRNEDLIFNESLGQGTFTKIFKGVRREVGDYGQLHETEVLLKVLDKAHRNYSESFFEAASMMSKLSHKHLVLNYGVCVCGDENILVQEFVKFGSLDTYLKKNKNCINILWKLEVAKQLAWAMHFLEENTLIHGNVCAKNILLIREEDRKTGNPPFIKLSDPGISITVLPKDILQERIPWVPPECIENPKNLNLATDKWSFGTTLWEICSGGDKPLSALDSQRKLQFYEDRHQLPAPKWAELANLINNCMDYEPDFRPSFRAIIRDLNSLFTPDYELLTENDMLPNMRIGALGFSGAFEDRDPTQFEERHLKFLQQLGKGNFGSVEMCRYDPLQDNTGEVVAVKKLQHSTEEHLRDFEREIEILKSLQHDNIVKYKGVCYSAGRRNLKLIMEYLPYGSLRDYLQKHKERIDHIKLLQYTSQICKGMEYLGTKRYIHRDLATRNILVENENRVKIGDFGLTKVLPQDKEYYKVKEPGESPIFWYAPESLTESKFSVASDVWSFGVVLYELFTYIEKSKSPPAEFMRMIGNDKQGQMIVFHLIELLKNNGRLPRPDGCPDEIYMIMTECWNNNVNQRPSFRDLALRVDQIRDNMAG

[19] = Mean residence time in Sprague-Dawley rat at 2.5 mg/kg, iv by LC-MS/MS method; assay type: ADME, organism-based; conditions: in vivo; method in brief: as §1
[20] = test system: Rattus norvegicus; experiment: Apparent volume of distribution in Sprague-Dawley rat at 10 mg/kg, po by LC-MS/MS method; assay type: ADME, organism-based; conditions: in vivo; method in brief: as §1

Sequence of Tyrosine-protein kinase BTK (Q06187 whole entry): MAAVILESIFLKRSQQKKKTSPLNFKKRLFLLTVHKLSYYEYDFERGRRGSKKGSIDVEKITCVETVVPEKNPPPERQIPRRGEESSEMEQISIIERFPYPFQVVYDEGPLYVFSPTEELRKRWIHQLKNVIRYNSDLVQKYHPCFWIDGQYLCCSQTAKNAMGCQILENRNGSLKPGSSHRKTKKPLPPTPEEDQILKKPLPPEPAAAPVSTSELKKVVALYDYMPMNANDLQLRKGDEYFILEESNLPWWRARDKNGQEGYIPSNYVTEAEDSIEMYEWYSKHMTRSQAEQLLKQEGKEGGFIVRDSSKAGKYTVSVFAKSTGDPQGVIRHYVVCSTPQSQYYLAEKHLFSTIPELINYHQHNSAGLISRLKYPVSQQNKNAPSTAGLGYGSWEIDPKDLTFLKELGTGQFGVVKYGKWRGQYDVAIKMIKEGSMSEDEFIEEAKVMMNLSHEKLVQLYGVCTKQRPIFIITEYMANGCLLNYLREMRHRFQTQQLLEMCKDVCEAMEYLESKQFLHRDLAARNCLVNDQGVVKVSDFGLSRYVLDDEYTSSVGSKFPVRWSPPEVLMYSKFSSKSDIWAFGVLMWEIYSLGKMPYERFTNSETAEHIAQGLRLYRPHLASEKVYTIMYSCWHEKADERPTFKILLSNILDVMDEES

Structure (SMILES): COCCCn1cc(-c2cnc(N)c3c(-c4ccc(Oc5ccccc5)cc4)csc23)cn1
- pIC50 [1]: 6.55

Structure (SMILES): CNC(=O)Cn1cc(-c2cnc(N)c3c(-c4ccc(NC(=O)c5cccc(Cl)c5)cc4)csc23)cn1
- pIC50 [1]: 6.39

Structure (SMILES): CC(=O)n1cc(-c2cnc(N)c3c(-c4ccc(Oc5ccccc5)cc4)csc23)cn1
- pIC50 [1]: 6.34

Structure (SMILES): Nc1ncc(-c2ccc(N3CCOCC3)cc2)c2scc(-c3ccc(Oc4ccccc4)cc3)c12
- pIC50 [1]: 5.64

Structure (SMILES): CCCCn1cc(-c2cnc(N)c3c(-c4ccc(Oc5ccccc5)cc4)csc23)cn1
- pIC50 [1]: 6.41

Structure (SMILES): COc1ccc2cc(-c3cnc(N)c4c(-c5ccc(Oc6ccccc6)cc5)csc34)ccc2c1
- pIC50 [1]: < 5.00

Structure (SMILES): CNC(=O)Cn1cc(-c2cnc(N)c3c(-c4ccc(C(=O)Nc5ccccc5)cc4)csc23)cn1
- pIC50 [1]: 6.86

Structure (SMILES): CNC(=O)Cn1cc(-c2cnc(N)c3c(-c4ccc(Oc5ccccc5)cc4)csc23)cn1
- clearance [2]: 28.6 mL/min/kg
- Cmax [3]: 2550 ng/mL
- pIC50 [1]: 7.89
- CL/F [4]: 145 mL/min/kg
- Tmax [5]: 6.6 min
- pIC50 [6]: 6.55
- Tmax [7]: 40.2 min
- half-life [8]: 21.6 min
- bioavailability [9]: 23.4%
- Cmax [10]: 856 ng/mL
- pIC50 [11]: < 5.00
- MRT [12]: 88.8 min
- pIC50 [13]: < 5.00
- half-life [14]: 60.6 min
- AUC(0-t) [15]: 1370 ng·h/mL
- Vd [16]: 0.9 L/kg
- AUC(0-t) [17]: 1460 ng·h/mL
- pIC50 [18]: < 5.00
- MRT [19]: 25.8 min
- Vz [20]: 13.3206 L/kg

Structure (SMILES): CCn1cc(-c2cnc(N)c3c(-c4ccc(Oc5ccccc5)cc4)csc23)cn1
- pIC50 [1]: 6.75

Structure (SMILES): Nc1ncc(-c2ccc(Oc3ccccc3)cc2)c2scc(-c3ccc(Oc4ccccc4)cc3)c12
- pIC50 [1]: < 5.00

Structure (SMILES): CN(C)S(=O)(=O)n1cc(-c2cnc(N)c3c(-c4ccc(Oc5ccccc5)cc4)csc23)cn1
- pIC50 [1]: 6.28

Structure (SMILES): Cn1cc(-c2cnc(N)c3c(-c4ccc(NC(=O)c5cccc(Cl)c5)cc4)csc23)cn1
- pIC50 [1]: 6.38

Structure (SMILES): Nc1ncc(-c2cnn(Cc3ccccc3)c2)c2scc(-c3ccc(Oc4ccccc4)cc3)c12
- pIC50 [1]: 6.16

Structure (SMILES): CNC(=O)Cn1cc(-c2cnc(N)c3c(-c4cccc(C(=O)Nc5ccccc5)c4)csc23)cn1
- pIC50 [1]: 6.54

The remaining lines, values ahead:

- pIC50 [1]: 5.71
Structure (SMILES): Nc1ncc(-c2ccncc2)c2scc(-c3ccc(Oc4ccccc4)cc3)c12

- pIC50 [1]: 6.97
- pIC50 [6]: 6.46
- pIC50 [11]: < 5.00
- pIC50 [13]: < 5.00
- pIC50 [18]: < 5.00
Structure (SMILES): Cn1cc(-c2cnc(N)c3c(-c4ccc(Oc5ccccc5)cc4)csc23)cn1

- pIC50 [1]: < 5.00
Structure (SMILES): Nc1ncc(C2CC2)c2scc(-c3ccc(Oc4ccccc4)cc3)c12

- pIC50 [1]: 6.11
Structure (SMILES): Nc1ncc(-c2ccco2)c2scc(-c3ccc(Oc4ccccc4)cc3)c12

- pIC50 [1]: < 5.00
Structure (SMILES): CCCCc1cnc(N)c2c(-c3ccc(Oc4ccccc4)cc3)csc12

- pIC50 [1]: < 5.00
Structure (SMILES): Nc1ncc(-c2ccccc2)c2scc(-c3ccc(Oc4ccccc4)cc3)c12

- pIC50 [1]: 5.98
Structure (SMILES): Nc1ncc(-c2cn[nH]c2)c2scc(-c3ccc(Oc4ccccc4)cc3)c12

From ChEMBL document CHEMBL3603780, “Discovery of thieno[3,2-c]pyridin-4-amines as novel Bruton's tyrosine kinase (BTK) inhibitors” (Bioorg Med Chem, 2015)
